Columns and labels:
[1] = molecular target: T1, Adrenergic receptor alpha-2 (Rattus norvegicus, UniProt P22086+P19328+P22909); assay: Binding affinity to alpha-2 adrenergic receptor determined by measurement of [3H]yohimbine displacement from rat cortical membrane
T1 sequence (P22086 whole entry): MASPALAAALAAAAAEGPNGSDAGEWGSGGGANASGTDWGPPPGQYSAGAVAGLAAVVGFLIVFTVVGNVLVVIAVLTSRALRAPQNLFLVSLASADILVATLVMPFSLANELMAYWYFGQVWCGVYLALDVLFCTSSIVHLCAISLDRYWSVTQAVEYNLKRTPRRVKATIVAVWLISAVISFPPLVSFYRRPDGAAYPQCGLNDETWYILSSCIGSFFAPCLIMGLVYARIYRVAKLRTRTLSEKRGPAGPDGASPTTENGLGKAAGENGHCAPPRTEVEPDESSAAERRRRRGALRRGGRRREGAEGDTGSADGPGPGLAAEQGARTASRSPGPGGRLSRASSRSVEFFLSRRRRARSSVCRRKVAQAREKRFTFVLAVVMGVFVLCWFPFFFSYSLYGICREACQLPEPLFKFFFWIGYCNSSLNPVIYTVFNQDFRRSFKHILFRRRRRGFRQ
T1 sequence (P19328 whole entry): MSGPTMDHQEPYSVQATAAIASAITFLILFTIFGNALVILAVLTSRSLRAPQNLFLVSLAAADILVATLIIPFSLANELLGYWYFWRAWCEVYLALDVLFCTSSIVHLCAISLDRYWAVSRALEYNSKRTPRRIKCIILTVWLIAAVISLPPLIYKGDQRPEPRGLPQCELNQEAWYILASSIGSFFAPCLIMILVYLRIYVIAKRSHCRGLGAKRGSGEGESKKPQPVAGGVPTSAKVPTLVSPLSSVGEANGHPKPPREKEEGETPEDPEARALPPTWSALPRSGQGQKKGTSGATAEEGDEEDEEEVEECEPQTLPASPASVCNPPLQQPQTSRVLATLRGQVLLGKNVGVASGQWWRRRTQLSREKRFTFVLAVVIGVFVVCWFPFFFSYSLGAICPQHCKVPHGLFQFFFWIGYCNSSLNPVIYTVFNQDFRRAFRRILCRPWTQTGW
T1 sequence (P22909 whole entry): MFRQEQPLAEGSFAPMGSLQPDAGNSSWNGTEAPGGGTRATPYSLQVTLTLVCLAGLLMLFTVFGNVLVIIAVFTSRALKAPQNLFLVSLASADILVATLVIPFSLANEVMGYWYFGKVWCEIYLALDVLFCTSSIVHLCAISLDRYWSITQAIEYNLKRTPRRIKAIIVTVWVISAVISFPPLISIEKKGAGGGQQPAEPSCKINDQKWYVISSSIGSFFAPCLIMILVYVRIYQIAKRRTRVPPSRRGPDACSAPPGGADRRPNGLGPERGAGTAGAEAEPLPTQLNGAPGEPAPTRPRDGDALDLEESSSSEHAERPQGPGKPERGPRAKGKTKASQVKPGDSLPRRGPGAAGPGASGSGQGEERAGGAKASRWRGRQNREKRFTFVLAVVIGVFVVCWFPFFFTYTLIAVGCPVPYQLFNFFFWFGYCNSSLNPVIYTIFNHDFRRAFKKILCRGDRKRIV

[2] = molecular target: T2, Adrenergic receptor alpha-1 (Rattus norvegicus, UniProt P15823+P23944+P43140); assay: Binding affinity to alpha-1 adrenergic receptor determined by measurement of [3H]prazosin displacement from rat cortical membrane
T2 sequence (P15823 whole entry): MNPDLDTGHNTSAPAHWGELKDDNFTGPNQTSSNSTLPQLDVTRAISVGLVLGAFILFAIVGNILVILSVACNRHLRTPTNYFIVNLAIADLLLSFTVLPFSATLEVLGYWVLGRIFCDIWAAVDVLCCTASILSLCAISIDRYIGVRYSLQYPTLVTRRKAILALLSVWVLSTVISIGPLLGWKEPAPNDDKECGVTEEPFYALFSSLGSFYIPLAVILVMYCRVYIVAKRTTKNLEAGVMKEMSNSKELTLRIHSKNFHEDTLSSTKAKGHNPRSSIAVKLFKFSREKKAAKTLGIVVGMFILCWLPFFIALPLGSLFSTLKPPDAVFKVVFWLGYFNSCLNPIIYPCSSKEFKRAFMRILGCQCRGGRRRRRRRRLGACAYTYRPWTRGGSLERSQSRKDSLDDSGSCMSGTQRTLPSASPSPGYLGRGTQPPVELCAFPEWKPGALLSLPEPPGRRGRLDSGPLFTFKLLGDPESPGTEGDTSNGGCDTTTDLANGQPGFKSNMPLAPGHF
T2 sequence (P23944 whole entry): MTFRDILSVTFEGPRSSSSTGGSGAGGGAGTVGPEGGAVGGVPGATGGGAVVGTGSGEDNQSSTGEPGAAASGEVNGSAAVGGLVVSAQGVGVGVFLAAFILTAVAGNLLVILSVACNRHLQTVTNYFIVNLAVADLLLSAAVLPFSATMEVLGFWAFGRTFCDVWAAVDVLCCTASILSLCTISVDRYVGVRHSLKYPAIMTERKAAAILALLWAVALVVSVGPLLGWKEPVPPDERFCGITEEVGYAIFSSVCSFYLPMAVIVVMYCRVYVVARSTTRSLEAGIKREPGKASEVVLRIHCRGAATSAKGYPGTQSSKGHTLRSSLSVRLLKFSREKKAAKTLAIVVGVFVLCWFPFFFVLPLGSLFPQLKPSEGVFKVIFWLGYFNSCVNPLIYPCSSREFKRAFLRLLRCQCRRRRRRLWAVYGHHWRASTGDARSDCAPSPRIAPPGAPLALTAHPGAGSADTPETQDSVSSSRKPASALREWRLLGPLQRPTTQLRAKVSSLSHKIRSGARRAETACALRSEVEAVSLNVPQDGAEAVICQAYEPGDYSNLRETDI
T2 sequence (P43140 whole entry): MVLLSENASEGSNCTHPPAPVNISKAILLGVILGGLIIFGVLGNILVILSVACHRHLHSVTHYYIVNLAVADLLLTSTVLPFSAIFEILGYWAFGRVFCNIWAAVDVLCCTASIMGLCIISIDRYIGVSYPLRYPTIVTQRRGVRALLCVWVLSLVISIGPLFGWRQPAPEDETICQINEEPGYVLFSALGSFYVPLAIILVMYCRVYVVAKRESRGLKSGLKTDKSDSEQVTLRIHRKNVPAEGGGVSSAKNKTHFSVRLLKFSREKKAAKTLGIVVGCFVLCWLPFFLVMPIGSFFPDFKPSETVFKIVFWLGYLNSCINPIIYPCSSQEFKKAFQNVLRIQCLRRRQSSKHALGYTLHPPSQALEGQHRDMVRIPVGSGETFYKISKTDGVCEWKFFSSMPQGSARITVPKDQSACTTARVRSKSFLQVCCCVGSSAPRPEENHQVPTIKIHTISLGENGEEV
Method in brief: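 Male Sprague-Dawley rat (150-200 g) cerebral cortex membranes, washed in 50 mM Tris-HCl/0.5 mM EDTA pH 7.4. 250 µg membrane protein incubated with 0.5 nM [3H]prazosin for 30 min at 25 °C in a 0.5 mL volume. Nonspecific binding defined by 10 µM phentolamine. IC50 estimated graphically; Ki calculated by Cheng-Prusoff.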

[3] = species on record: Cavia porcellus; assay: In vitro reversal of inhibitory effect of UK - 14304 on the contractile response of guinea pig ileum to field stimulation.; type: functional, organism-based; conditions: read-out: pA2 (converted)
Method in brief: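 Ileum from female Dunkin-Hartley guinea pigs (250-300 g) held in Tyrode solution at 37 °C, gassed with O2, under 1 g tension. Field stimulation at 0.1 Hz (1-ms pulses, supramaximal voltage), with isometric contractions recorded. Cumulative UK-14304 curves were run, the second taken as control. Antagonist was then applied for 40 min before repeat agonist curves.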

[4] = molecular target: T3, Adrenergic receptor alpha-2 (Rattus norvegicus) (UniProt P22086+P19328+P22909)
[5] = molecular target: T3, Adrenergic receptor alpha-2 (Rattus norvegicus); remark: listed apart in the source

Log Ki [1]	Log Ki [2]	ID50 [4] [mg/kg]	ID50 [5] [mg/kg]	Compound	Kb [3] [nM]
-8.97	-5.57	0.027	0.17	COc1ccc2c(c1)CCN1C[C@H]3CCCN(S(=O)(=O)N(C)C)[C@@H]3C[C@@H]21	0.501
-6.32	< -5	> 10	> 10	COc1ccc2c(c1)CCN1C[C@@H]3CCCN(S(C)(=O)=O)[C@@H]3C[C@H]21	316

Source: ChEMBL document CHEMBL1125249, “Structure-affinity relationships of 12-sulfonyl derivatives of 5,8,8a,9,10,11,12,12a,13,13a-decahydro-6H-isoquino[2,1-g][1 ,6] naphthyridines at alpha-adrenoceptors” (J Med Chem, 1991)
